# Out of some 330,000 compounds screened, about 220 (0.067%) were called active.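 How the source made its calls: active means response, share of CD8 T cells binding vesicles, and their 90th percentile fluorescence all below set limits (cut at about 80% in these data, passing the limit was not always enough); inactive means the rest, inconclusive results apart.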 This excerpt belongs to a sample that is enriched for actives.
# Assay: murine CD8 T cell vesicle adhesion modulation – mouse 2C CD8+ T cells, flow cytometry, primary screen (AID 2052);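 on double positive events: binding gate set so that unloaded-vesicle control wells show 10% double positive cells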;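 on response (vesicle binding): values below 100% mean blocked vesicle binding to the CD8+ T cells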
# Details: 2C CD8+ T cell-vesicle binding, at 7 µM, stronger effect = lower value; double positive events: measured here: CD8+ vesicle-bound cell fraction
# How it was run: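 Test system: purified 2C TCR transgenic mouse naive CD8+ T cells. Probe or stimulus: QL9-peptide-loaded Drosophila micro-vesicles bearing Ld, ICAM-1 and B7-1. Incubation: binding step 1.5 h, 37 °C, antibody labelling 20 min, ice. Measured by: flow cytometry of vesicle-bound cells.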
Structure (SMILES),double positive events,response (vesicle binding)
Cc1c(NC(=S)Nc2ccccc2)c(=O)n(-c2ccccc2)n1C,28%,297% (inactive)
COc1cc(/C=C/C(=O)N2CCc3ccccc3C2)cc(OC)c1OC,39.9%,216% (inactive)
Cc1oc2c(F)c(F)c(F)c(F)c2c1S(=O)(=O)Nc1cccc(C(F)(F)F)c1,13.2%,170% (inactive)
CCn1c2c(c3ccc(OC)cc31)CCCC2=O,43.3%,241% (inactive)
O=C(COC(=O)Cc1c[nH]c2ccccc12)NCCc1ccccc1,19.5%,241% (inactive)
COP1(=O)C[C@@H](O)[C@@H](O)[C@@H](COCc2ccccc2)O1 (some centres undefined),21.9%,504% (inactive)
OC(CNCc1ccc(Cl)c(Cl)c1)c1ccccc1 (centres undefined),58.3%,66.1% (inactive)
O=C(NCc1ccc2c(c1)OCO2)c1cc2c(s1)CS(=O)(=O)C2,37.5%,576% (inactive)
Cc1cc(C)c(NC(=O)CSc2nc3ccncc3[nH]2)c(C)c1,24.7%,968% (inactive)
O=C(NCc1ccc2c(c1)OCO2)c1ccc(Cl)s1,0%,0% (active)
Cc1cc(C)n2nc(C(=O)OCC(=O)N(C)CC(=O)Nc3ccc(F)cc3)nc2n1,43%,342% (inactive)
O=C(COC(=O)c1ccc(NS(=O)(=O)c2cccs2)cc1O)Nc1ccc(F)cc1,18.7%,74.7% (inactive)
Cc1ccc(CNC(=O)COC(=O)C2CCC2)cc1,37.4%,742% (inactive)
Brc1c(CSc2nncc3ccccc23)nc2ccccn12,26.2%,103% (inactive)
CS(=O)(=O)c1ccc(C(=O)NNC(=O)c2cccs2)cc1,52.2%,322% (inactive)
COCCn1nnnc1C(c1cc2ccc(OC)cc2[nH]c1=O)N1CCc2ccccc2C1 (centres undefined),16.7%,0% (active)
O=C(c1ccccc1)c1ccc2nc(N3CCCCC3)c3nncn3c2c1,4.3%,87.7% (inactive)
CCCN1CCN(C(=O)Cn2ncc3ccccc32)CC1,45.8%,326% (inactive)
CS(=O)(=O)N(CC(=O)Nc1ccc(F)cc1F)c1cccc([N+](=O)[O-])c1,31.4%,763% (inactive)
CN(CC(=O)NCCc1ccc(S(N)(=O)=O)cc1)CC(=O)Nc1ccc(Cl)cc1,39.4%,1090% (inactive)
O=C(CCc1nnc2ccc(NCc3ccco3)nn12)Nc1cc(F)ccc1F,36.4%,186% (inactive)

Structure (SMILES),double positive events,response (vesicle binding)
NC(=O)COc1ccc(C23CC4CC(CC(C4)C2)C3)cc1,52.9%,159% (inactive)
CC(Oc1ccc(Br)cc1)C(=O)NCC(c1ccco1)N1CCCCC1 (centres undefined),51.4%,336% (inactive)
COCc1cc(C)n(CC(=O)NCC2CCCO2)c(=O)c1C#N (centres undefined),19.7%,237% (inactive)
COc1ccc(/C=C(/NC(=O)c2ccccc2)C(=O)Nc2cccc(C(=O)O)c2)cc1,39.2%,259% (inactive)
Cc1ccc(-c2nnc(C)c(N3CC(C)OC(C)C3)n2)cc1 (centres undefined),50.8%,123% (inactive)
CCCCCN(C(=O)NC(=O)Nc1cccc(C)c1C)S(C)(=O)=O,28.6%,413% (inactive)
CCOc1ccc2[nH]c(=O)c(CN(Cc3nnnn3CCc3ccccc3)CC3CCCO3)cc2c1 (centres undefined),50.9%,238% (inactive)
COc1ccc(N2CC(C(=O)N[C@@H](C)C(=O)N3CCCCC3)CC2=O)cc1 (some centres undefined),12.6%,315% (inactive)
O=C1C=C(NCCNc2c(F)c(F)c(CO)c(F)c2F)CCC1,42.6%,169% (inactive)
CC(=O)N1CCc2cc(S(=O)(=O)NC3CCCCC3)ccc21,27%,222% (inactive)
Cc1c(NC(=S)NC(=O)CCc2ccccc2)c(=O)n(-c2ccccc2)n1C,1.1%,17.6% (active)
Cc1ccc(C(=O)NC2CCCC(C)C2C)cc1S(=O)(=O)N1CCCCC1 (centres undefined),56.1%,659% (inactive)
CCCCn1c(N)c(N2CCOCC2)c(=O)n(CC(=O)NCCc2ccccc2)c1=O,52.1%,370% (inactive)
O=C(CN1CCN(C2CCCCC2)CC1)Nc1ccccc1N1CCCCC1,6.3%,0% (active)
CN(C)S(=O)(=O)c1cccc(NC(=O)COc2ccc3ccccc3c2)c1,30.4%,566% (inactive)
Cc1ccccc1CN(c1ccc(C(=O)NCC2CCCO2)cc1)S(C)(=O)=O (centres undefined),4.3%,168% (inactive)
COc1ccc(CCNC(=O)c2ccccc2OCc2ccccc2)cc1,12.3%,205% (inactive)
CC1CC(C)(C)n2c(O)c(N=NC(N)=S)c3cccc1c32 (centres undefined),21.4%,405% (inactive)
COc1ccc(CN(C)C(=S)Nc2ccc(Cl)cc2Cl)cc1,9.4%,367% (inactive)
COc1ccc([N+](=O)[O-])cc1NC(=O)c1ccc(N(Cc2ccccc2C)S(C)(=O)=O)cc1,0.1%,6.1% (active)
COc1ccccc1CNC(=O)c1ccc(N(C)S(=O)(=O)c2ccc(C)cc2)cc1,2%,94% (inactive)

# Reference: PubChem BioAssay AID2052 (NMMLSC, 2009)
